Legend:
[1] = molecular target: Glycogen synthase kinase-3 beta (Homo sapiens, UniProt P49841); assay: Inhibition of recombinant GSK3-beta by ELISA
Rattus norvegicus = assay: Antihyperglycemic activity in ip dosed Sprague-Dawley rat assessed as increase liver glycogen; type: functional, organism-based
Outline: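 Female Sprague Dawley rats, six weeks old, about 200 g. Food and water removed 6 h before a single ip injection of 5, 15 or 25 mg/kg as the sodium salt in PBS pH 7.2, 0.5 mL/rat. PBS vehicle control, n=3 per group. Liver homogenized in 5% TCA, glycogen precipitated with ethanol, measured with anthrone at 620 nm. Mean ± SEM.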

Sequence of Glycogen synthase kinase-3 beta (P49841 whole entry): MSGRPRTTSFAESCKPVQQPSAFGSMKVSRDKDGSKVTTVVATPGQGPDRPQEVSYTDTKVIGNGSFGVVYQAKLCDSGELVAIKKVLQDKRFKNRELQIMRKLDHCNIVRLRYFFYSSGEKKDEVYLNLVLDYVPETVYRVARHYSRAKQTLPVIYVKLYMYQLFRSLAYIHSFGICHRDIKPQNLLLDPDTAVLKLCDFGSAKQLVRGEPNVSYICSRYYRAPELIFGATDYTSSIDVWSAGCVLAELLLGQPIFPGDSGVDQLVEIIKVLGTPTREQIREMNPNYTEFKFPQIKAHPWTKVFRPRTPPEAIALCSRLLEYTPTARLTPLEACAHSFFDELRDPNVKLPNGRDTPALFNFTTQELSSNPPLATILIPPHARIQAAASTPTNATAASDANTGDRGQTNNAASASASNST

Row | Compound | IC50 [1] | Activity (Rattus norvegicus)
1 | O=C1NC(=O)/C(=C/c2ccc(O)cc2)N1 [4-HYDROXYPHENYLMETHYLENE HYDANTOIN] | 13.7 µM | 
2 | CCN(CC)c1ccc(/C=C2\NC(=O)NC2=O)cc1 | 4.2 µM | Dose-dependent effect
3 | CSc1ccc(/C=C2\NC(=O)NC2=O)cc1 | 6.9 µM | 
4 | O=C1NC(=O)/C(=C/c2ccc(-c3ccsc3)cc2)N1 | 6.4 µM | 
5 | O=C1NC(=O)/C(=C/c2ccc(-c3cccs3)cc2)N1 | 13.5 µM | 
6 | CCSc1ccc(/C=C2\NC(=O)NC2=O)cc1 | 7.8 µM | 
7 | O[C@]12C=C(c3nccc4c3[nH]c3ccccc34)[C@@H]3CCN(CCCC/C=C\CC1)C[C@@]31C[C@@H]3/C=C\CCCCN3[C@H]12 [MANZAMINE A] | 12.3 µM | 
8 | O=C1NC(=O)/C(=C/c2ccc(Cl)cc2)N1 | 18.2 µM | 

From ChEMBL document CHEMBL1153493, “The marine natural-derived inhibitors of glycogen synthase kinase-3beta phenylmethylene hydantoins: In vitro and in vivo activities and pharmacophore modeling” (Bioorg Med Chem, 2009)
